Measurements reported in ChEMBL document CHEMBL4038350 (J Med Chem, 2017).
Non-standard residues stand in square brackets, D forms with d. Residues, ends and D or L forms follow the SMILES beside them.

Columns and labels:
Format in all cases: functional, cell-based
[1] = biological target: Melanocortin receptor 5 (Mus musculus) (UniProt P41149); experiment: Inverse agonist activity at mouse melanocortin receptor 5 expressed in HEK293 cells assessed as decrease in cAMP accumulation at 510 nM after 2 hrs by AlphaScreen assay relative to control; parameters: scale not given: the % may be the effect or the level left
Summary of the method: (§1)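 In mouse MC5R-HEK293 cells, cAMP was measured by AlphaScreen after 2 h peptide exposure (10−4 to 10−13 M) at room temperature. Each replicate was normalized to its signal at 10−10 M. For sigmoidal curves, percent inverse agonism was the change from basal to the high-concentration plateau. Apparent potency was taken as the curve inflection point. Three independent experiments were run.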

[2] = biological target: T1, Melanocortin receptor 4 (Mus musculus, UniProt P56450); experiment: Agonist activity at mouse melanocortin receptor 4 expressed in HEK293 cells assessed as increase in cAMP accumulation after 2 hrs by AlphaScreen assay
[3] = biological target: T1, Melanocortin receptor 4; experiment: Antagonist activity at mouse melanocortin receptor 4 expressed in HEK293 cells assessed as inhibition of NDP-MSH-induced cAMP accumulation after 2 hrs by AlphaScreen assay; settings: read-out: pA2 (converted)
[4] = biological target: T2, Melanocortin receptor 3 (Mus musculus, UniProt P33033); experiment: Agonist activity at mouse melanocortin receptor 3 expressed in HEK293 cells assessed as increase in cAMP accumulation after 2 hrs by AlphaScreen assay
[5] = biological target: Melanocyte-stimulating hormone receptor (Mus musculus) (UniProt Q01727); experiment: Agonist activity at mouse melanocortin receptor 1 expressed in HEK293 cells assessed as increase in cAMP accumulation at 100 uM after 2 hrs by AlphaScreen assay relative to control
Summary of the method: (§2)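 Cyclic peptides were dissolved in DMSO. Receptor-expressing HEK293 cells in IBMX-containing stimulation buffer (pH 7.4) were stimulated for 2 h at room temperature. cAMP was then detected by competitive AlphaScreen after a 2 h lysis/bead step. […] Values come from at least three independent experiments.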

[6] = biological target: T2, Melanocortin receptor 3; experiment: Antagonist activity at mouse melanocortin receptor 3 expressed in HEK293 cells assessed as inhibition of NDP-MSH-induced cAMP accumulation after 2 hrs by AlphaScreen assay; settings: read-out: pA2 (converted)
[7] = biological target: Melanocortin receptor 3 (Mus musculus) (UniProt P33033); experiment: Agonist activity at mouse melanocortin receptor 3 expressed in HEK293 cells assessed as increase in cAMP accumulation at 100 uM after 2 hrs by AlphaScreen assay relative to control; summary of the method: as §2
[8] = biological target: Melanocortin receptor 5 (Mus musculus, UniProt P41149); experiment: Agonist activity at mouse melanocortin receptor 5 expressed in HEK293 cells assessed as increase in cAMP accumulation after 2 hrs by AlphaScreen assay
Summary of the method: (§3)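 Donor beads and biotin-cAMP in lysis buffer followed for 2 h. The AlphaScreen signal was read. EC50 came from nonlinear least-squares fits, duplicates, at least three independent experiments.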

[9] = biological target: Melanocortin receptor 4 (Mus musculus) (UniProt P56450); experiment: Agonist activity at mouse melanocortin receptor 4 expressed in HEK293 cells assessed as increase in cAMP accumulation at 100 uM after 2 hrs by AlphaScreen assay; summary of the method: as §2
[10] = biological target: Melanocortin receptor 5 (Mus musculus) (UniProt P41149); experiment: Inverse agonist activity at mouse melanocortin receptor 5 expressed in HEK293 cells assessed as decrease in cAMP accumulation at 160 nM after 2 hrs by AlphaScreen assay relative to control; parameters: scale not given: the % may be the effect or the level left; summary of the method: as §1
[11] = biological target: Melanocortin receptor 5 (Mus musculus) (UniProt P41149); experiment: Inverse agonist activity at mouse melanocortin receptor 5 expressed in HEK293 cells assessed as decrease in cAMP accumulation at 60 nM after 2 hrs by AlphaScreen assay relative to control; parameters: scale not given: the % may be the effect or the level left; summary of the method: as §1
[12] = biological target: Melanocyte-stimulating hormone receptor (Mus musculus, UniProt Q01727); experiment: Agonist activity at mouse melanocortin receptor 1 expressed in HEK293 cells assessed as increase in cAMP accumulation after 2 hrs by AlphaScreen assay; summary of the method: as §3
[13] = biological target: Melanocortin receptor 5 (Mus musculus) (UniProt P41149); experiment: Inverse agonist activity at mouse melanocortin receptor 5 expressed in HEK293 cells assessed as decrease in cAMP accumulation at 50 nM after 2 hrs by AlphaScreen assay relative to control; parameters: scale not given: the % may be the effect or the level left; summary of the method: as §1
[14] = biological target: Melanocortin receptor 5 (Mus musculus) (UniProt P41149); experiment: Inverse agonist activity at mouse melanocortin receptor 5 expressed in HEK293 cells assessed as decrease in cAMP accumulation at 10 nM after 2 hrs by AlphaScreen assay relative to control; parameters: scale not given: the % may be the effect or the level left; summary of the method: as §1
[15] = biological target: Melanocortin receptor 5 (Mus musculus) (UniProt P41149); experiment: Inverse agonist activity at mouse melanocortin receptor 5 expressed in HEK293 cells assessed as decrease in cAMP accumulation at 110 nM after 2 hrs by AlphaScreen assay relative to control; parameters: scale not given: the % may be the effect or the level left; summary of the method: as §1
[16] = biological target: Melanocortin receptor 5 (Mus musculus) (UniProt P41149); experiment: Inverse agonist activity at mouse melanocortin receptor 5 expressed in HEK293 cells assessed as decrease in cAMP accumulation at 130 nM after 2 hrs by AlphaScreen assay relative to control; parameters: scale not given: the % may be the effect or the level left; summary of the method: as §1

T1 sequence (P56450 whole entry): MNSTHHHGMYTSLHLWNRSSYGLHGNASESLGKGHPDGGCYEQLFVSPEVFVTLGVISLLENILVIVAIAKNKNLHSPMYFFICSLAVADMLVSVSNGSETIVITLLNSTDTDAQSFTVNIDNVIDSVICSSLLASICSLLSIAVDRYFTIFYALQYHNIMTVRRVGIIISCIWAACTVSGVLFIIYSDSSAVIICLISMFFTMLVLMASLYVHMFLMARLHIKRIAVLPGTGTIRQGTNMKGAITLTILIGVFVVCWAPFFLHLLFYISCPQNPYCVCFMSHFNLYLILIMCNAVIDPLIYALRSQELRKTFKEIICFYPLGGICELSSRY
Melanocortin receptor 5 (Mus musculus), sequence (P41149 whole entry): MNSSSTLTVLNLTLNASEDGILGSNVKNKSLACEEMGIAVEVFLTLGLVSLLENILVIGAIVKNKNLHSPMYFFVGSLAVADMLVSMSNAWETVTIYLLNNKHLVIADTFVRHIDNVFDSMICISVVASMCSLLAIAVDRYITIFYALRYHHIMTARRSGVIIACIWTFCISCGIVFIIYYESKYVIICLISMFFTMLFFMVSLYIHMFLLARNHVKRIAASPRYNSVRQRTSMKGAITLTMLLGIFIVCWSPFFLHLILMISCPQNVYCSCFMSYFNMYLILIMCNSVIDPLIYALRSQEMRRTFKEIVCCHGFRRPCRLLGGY
Melanocyte-stimulating hormone receptor (Mus musculus), sequence (Q01727 whole entry, looked up): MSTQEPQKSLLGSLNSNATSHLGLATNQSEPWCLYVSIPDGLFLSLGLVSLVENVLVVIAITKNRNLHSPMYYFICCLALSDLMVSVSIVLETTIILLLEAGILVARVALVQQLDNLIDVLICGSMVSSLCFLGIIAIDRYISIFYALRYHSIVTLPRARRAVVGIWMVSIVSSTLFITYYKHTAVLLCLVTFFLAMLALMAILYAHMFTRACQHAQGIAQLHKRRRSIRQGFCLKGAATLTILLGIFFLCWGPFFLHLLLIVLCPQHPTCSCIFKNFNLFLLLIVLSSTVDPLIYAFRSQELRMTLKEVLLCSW
Melanocyte-stimulating hormone receptor, sequence (Q01727 whole entry): as the sequence (Q01727 whole entry, looked up) above
T2 sequence (P33033 whole entry): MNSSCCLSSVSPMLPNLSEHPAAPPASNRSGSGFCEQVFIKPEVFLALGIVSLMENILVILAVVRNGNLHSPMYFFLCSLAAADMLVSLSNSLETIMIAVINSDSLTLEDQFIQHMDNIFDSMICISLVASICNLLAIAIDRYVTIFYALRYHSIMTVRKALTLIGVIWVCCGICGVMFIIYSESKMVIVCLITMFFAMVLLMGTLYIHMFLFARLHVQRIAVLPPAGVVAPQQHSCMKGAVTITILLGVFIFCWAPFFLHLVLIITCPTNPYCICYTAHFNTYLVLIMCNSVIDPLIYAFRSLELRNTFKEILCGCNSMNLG
Melanocortin receptor 4 (Mus musculus), sequence (P56450 whole entry): as the sequence (P56450 whole entry) above
Melanocortin receptor 5, sequence (P41149 whole entry): as the sequence (P41149 whole entry) above
Melanocortin receptor 3 (Mus musculus), sequence (P33033 whole entry): as the sequence (P33033 whole entry) above

Structure (SMILES)	EC50 [2]	Kb [3]	EC50 [4]	Activity [5]	Kb [6]	EC50 [12]	also measured
CC(C)[C@@H]1NC(=O)[C@H](Cc2ccccc2)NC(=O)[C@H](Cc2ccccc2)NC(=O)[C@H](CCCNC(=N)N)NC(=O)[C@@H]2CCCN2C(=O)[C@H]2CCCN2C(=O)[C@H](Cc2ccccc2)NC(=O)[C@H](C)NC1=O	> 100 µM	1.26 µM	> 100 µM	55%	> 3.16 µM	–	Activity [1]: 25%
CC(C)C[C@@H]1NC(=O)[C@H](CC(N)=O)NC(=O)[C@H](Cc2ccccc2)NC(=O)[C@H](Cc2ccccc2)NC(=O)[C@H](CCCNC(=N)N)NC(=O)[C@@H]2CCCN2C(=O)[C@H]2CCCN2C(=O)[C@H](Cc2ccccc2)NC1=O	–	0.661 µM	–	80%	> 3.16 µM	–	Activity [7]: 25%; EC50 [8]: > 100 µM; Activity [9]: 25%
CCC1NC(=O)[C@H](Cc2ccccc2)NC(=O)[C@H](Cc2ccccc2)NC(=O)[C@H](CCCNC(=N)N)NC(=O)[C@@H]2CCCN2C(=O)[C@H]2CCCN2C(=O)[C@H](Cc2ccccc2)NC(=O)[C@H](C)NC1=O (stereo partly drawn)	–	–	> 100 µM	–	> 3.16 µM	–	Activity [10]: 20%
C[C@@H]1NC(=O)[C@H](CN)NC(=O)[C@H](Cc2ccccc2)NC(=O)[C@H](Cc2ccccc2)NC(=O)[C@H](CCCNC(=N)N)NC(=O)[C@@H]2CCCN2C(=O)[C@H]2CCCN2C(=O)[C@H](Cc2ccccc2)NC1=O	–	–	> 100 µM	30%	0.302 µM	–	Activity [11]: 15%
C[C@@H]1NC(=O)[C@H]([C@@H](C)O)NC(=O)[C@H](Cc2ccccc2)NC(=O)[C@H](Cc2ccccc2)NC(=O)[C@H](CCCNC(=N)N)NC(=O)[C@@H]2CCCN2C(=O)[C@H]2CCCN2C(=O)[C@H](Cc2ccccc2)NC1=O (cyclo(RFFTAF[dP]P))	> 100 µM	0.0174 µM	> 100 µM	–	0.398 µM	> 100 µM	Activity [13]: 20%
C[C@@H]1NC(=O)[C@H](Cc2c[nH]cn2)NC(=O)[C@H](Cc2ccccc2)NC(=O)[C@H](Cc2ccccc2)NC(=O)[C@H](CCCNC(=N)N)NC(=O)[C@@H]2CCCN2C(=O)[C@H]2CCCN2C(=O)[C@H](Cc2ccccc2)NC1=O	> 100 µM	–	> 100 µM	–	0.347 µM	> 100 µM	Activity [14]: 15%
CC(C)C[C@@H]1NC(=O)[C@H](Cc2ccccc2)NC(=O)[C@H](Cc2ccccc2)NC(=O)[C@H](CCCNC(=N)N)NC(=O)[C@@H]2CCCN2C(=O)[C@H]2CCCN2C(=O)[C@H](Cc2ccccc2)NC(=O)[C@H](C)NC1=O (cyclo(RFFLAF[dP]P))	> 100 µM	0.0457 µM	> 100 µM	–	2 µM	> 100 µM	Activity [15]: 20%
C[C@@H]1NC(=O)[C@H](CC(N)=O)NC(=O)[C@H](Cc2ccccc2)NC(=O)[C@H](Cc2ccccc2)NC(=O)[C@H](CCCNC(=N)N)NC(=O)[C@@H]2CCCN2C(=O)[C@H]2CCCN2C(=O)[C@H](Cc2ccccc2)NC1=O	–	–	–	25%	–	–	Activity [16]: 10%
